Key:
Format in all cases: functional, cell-based
A498 = assay: Antiproliferative activity against human A498 cells after 10 days; conditions: A498, 240 h
In short: (§1)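 Tested as part of a 240-line cancer cell panel (Eurofins Oncopanel); all lines were mycoplasma-negative and STR-verified. Cells were exposed to a compound concentration series in 2D culture for 10 days. The highest concentration was 10 μM or 25 μM, depending on the inhibitor. Antiproliferative IC50 was derived from the mean of three biological replicates.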

A673 = assay: Antiproliferative activity against human A673 cells after 10 days; conditions: A673, 240 h; in short: as §1
ARH-77 = assay: Antiproliferative activity against human ARH-77 cells after 10 days; conditions: ARH-77, 240 h; in short: as §1
AU565 = assay: Antiproliferative activity against human AU565 cells after 10 days; conditions: AU565, 240 h; in short: as §1
Calu-1 = assay: Antiproliferative activity against human Calu-1 cells after 10 days; conditions: Calu-1, 240 h
In short: (§2)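 10-day 2D proliferation screen of a broad cancer cell panel (about 240 lines, Eurofins Oncopanel). All lines were mycoplasma negative and STR verified. Compounds were dosed up to a top concentration of 10 μM or 25 μM, depending on the inhibitor. Anti-proliferative IC50 values are the average of three biological replicates.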

Caov-3 cell line = assay: Antiproliferative activity against human Caov-3 cells after 10 days; conditions: Caov-3, 240 h; in short: as §2
CCF-STTG1 = assay: Antiproliferative activity against human CCF-STTG1 cells after 10 days; conditions: CCF-STTG1, 240 h
In short: (§3)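 Cell lines run in the Eurofins Oncopanel broad cancer panel, all mycoplasma-negative and STR-verified. Cells were exposed to a compound concentration series in a 10-day proliferation assay, and an anti-proliferative IC50 was derived. Values are the mean of three biological replicates.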

COLO 201 = assay: Antiproliferative activity against human COLO201 cells after 10 days; conditions: COLO 201, 240 h; in short: as §2
COLO 320DM = assay: Antiproliferative activity against human COLO 320DM cells after 10 days; conditions: 240 h; in short: as §1
COR-L105 = assay: Antiproliferative activity against human COR-L105 cells after 10 days; conditions: COR-L105, 240 h; in short: as §2
DMS-273 = assay: Antiproliferative activity against human DMS-273 cells after 10 days; conditions: DMS-273, 240 h; in short: as §2
DoTc2-4510 = assay: Antiproliferative activity against human DoTc2-4510 cells after 10 days; conditions: DoTc2-4510, 240 h; in short: as §2
G-401 = assay: Antiproliferative activity against human G-401 cells after 10 days; conditions: G-401, 240 h; in short: as §2
HEC-1-A = assay: Antiproliferative activity against human HEC-1-A cells after 10 days; conditions: 240 h; in short: as §2
HT1197 = assay: Antiproliferative activity against human HT1197 cells after 10 days; conditions: HT1197, 240 h; in short: as §3
HT-29 = assay: Antiproliferative activity against human HT-29 cells after 10 days; conditions: HT-29, 240 h; in short: as §2
Jurkat = assay: Antiproliferative activity against human Jurkat cells after 10 days; conditions: 240 h
In short: (§4)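 Broad cancer cell line panel (Eurofins Oncopanel, about 240 lines; mycoplasma negative, STR verified) grown in 2D culture and exposed to compound in a 10-day proliferation assay. The top concentration was 10 μM for the SMYD2 inhibitor series and 25 μM for the SMYD3 inhibitor. The proliferative IC50 is taken from concentration-response data, each value the mean of three biological replicates.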

[1] = Antiproliferative activity against human KHOS-240S cells after 10 days; conditions: 240 h; in short: as §4
MCF7 = assay: Antiproliferative activity against human MCF7 cells after 10 days; conditions: MCF7, 240 h; in short: as §4
NCI-H292 = assay: Antiproliferative activity against human NCI-H292 cells after 10 days; conditions: NCI-H292, 240 h; in short: as §4
Ramos = assay: Antiproliferative activity against human Ramos cells after 10 days; conditions: 240 h
SJRH30 = assay: Antiproliferative activity against human SJRH30 cells after 10 days; conditions: SJRH30, 240 h
SJSA-1 = assay: Antiproliferative activity against human SJSA-1 cells after 10 days; conditions: SJSA-1, 240 h
SK-N-DZ = assay: Antiproliferative activity against human SK-N-DZ cells after 10 days; conditions: 240 h
SNB-19 = assay: Antiproliferative activity against human SNB-19 cells after 10 days; conditions: SNB-19, 240 h
SW1463 = assay: Antiproliferative activity against human SW1463 cells after 10 days; conditions: SW1463, 240 h
SW684 = assay: Antiproliferative activity against human SW684 cells after 10 days; conditions: SW684, 240 h
SW948 = assay: Antiproliferative activity against human SW948 cells after 10 days; conditions: SW948, 240 h
SW 962 = assay: Antiproliferative activity against human SW 962 cells after 10 days; conditions: SW 962, 240 h
U2OS = assay: Antiproliferative activity against human U2OS cells after 10 days; conditions: 240 h
UMUC3 = assay: Antiproliferative activity against human UM-UC-3 cells after 10 days; conditions: UMUC3, 240 h
C32 = assay: Antiproliferative activity against human C32 cells after 10 days; conditions: C32, 240 h
C-4-II = assay: Antiproliferative activity against human C-4-II cells after 10 days; conditions: 240 h
CCRF-CEM = assay: Antiproliferative activity against human CCRF-CEM cells after 10 days; conditions: 240 h
COLO-829 = assay: Antiproliferative activity against human COLO-829 cells after 10 days; conditions: COLO-829, 240 h
DBTRG-05MG = assay: Antiproliferative activity against human DBTRG-05MG cells after 10 days; conditions: 240 h
Detroit 562 = assay: Antiproliferative activity against human Detroit 562 cells after 10 days; conditions: Detroit 562, 240 h
H4 = assay: Antiproliferative activity against human H4 cells after 10 days; conditions: H4, 240 h
HLE = assay: Antiproliferative activity against human HLE cells after 10 days; conditions: 240 h
MDA-MB-468 = assay: Antiproliferative activity against human MDA-MB-468 cells after 10 days; conditions: MDA-MB-468, 240 h
MX1 = assay: Antiproliferative activity against human MX1 cells after 10 days; conditions: MX1, 240 h
NCI-H460 = assay: Antiproliferative activity against human NCI-H460 cells after 10 days; conditions: NCI-H460, 240 h
SK-MEL-28 = assay: Antiproliferative activity against human SK-MEL-28 cells after 10 days; conditions: SK-MEL-28, 240 h
SK-N-AS = assay: Antiproliferative activity against human SK-N-AS cells after 10 days; conditions: 240 h
SR = assay: Antiproliferative activity against human SR cells after 10 days; conditions: 240 h

## Cc1cn(CCN2CCN(c3ccccc3-c3cc(C#N)cc(C(=O)NCCCN4CCCC4)c3)CC2)c2ccccc12
A498
  IC50: 2.01 µM
A673
  IC50: 2.03 µM
ARH-77
  IC50: 0.78 µM
AU565
  IC50: 1.25 µM
Calu-1
  IC50: 2.85 µM
Caov-3 cell line
  IC50: 2.6 µM
CCF-STTG1
  IC50: 5.82 µM
COLO 201
  IC50: 1.06 µM
COLO 320DM
  IC50: 2.11 µM
COR-L105
  IC50: 1.11 µM
DMS-273
  IC50: 0.987 µM
DoTc2-4510
  IC50: 1.07 µM
G-401
  IC50: 0.905 µM
HEC-1-A
  IC50: 1.05 µM
HT1197
  IC50: 1.56 µM
HT-29
  IC50: 1.26 µM
Jurkat
  IC50: 0.925 µM
[1]
  IC50: 1.31 µM
MCF7
  IC50: 3.11 µM
NCI-H292
  IC50: 2.69 µM
Ramos
  IC50: 1.04 µM
SJRH30
  IC50: 1.23 µM
SJSA-1
  IC50: 1.47 µM
SK-N-DZ
  IC50: 3.76 µM
SNB-19
  IC50: 2.52 µM
SW1463
  IC50: 3.06 µM
SW684
  IC50: 5.75 µM
SW948
  IC50: 3.91 µM
SW 962
  IC50: 3.38 µM
U2OS
  IC50: 1.68 µM
UMUC3
  IC50: 2.91 µM

## O=C(NC1CN(Cc2cnn(Cc3ccccc3)c2)C1)c1cn(C2CC2)nn1
A498
  IC50: > 10 µM
A673
  IC50: > 10 µM
ARH-77
  IC50: > 10 µM
AU565
  IC50: > 10 µM
C32
  IC50: > 10 µM
C-4-II
  IC50: > 10 µM
Calu-1
  IC50: > 10 µM
Caov-3 cell line
  IC50: > 10 µM
CCF-STTG1
  IC50: > 10 µM
CCRF-CEM
  IC50: > 10 µM
COLO 201
  IC50: > 10 µM
COLO 320DM
  IC50: > 10 µM
COLO-829
  IC50: 5.73 µM
COR-L105
  IC50: > 10 µM
DBTRG-05MG
  IC50: > 10 µM
Detroit 562
  IC50: > 10 µM
DMS-273
  IC50: > 10 µM
DoTc2-4510
  IC50: > 10 µM
G-401
  IC50: > 10 µM
H4
  IC50: > 10 µM
HEC-1-A
  IC50: > 10 µM
HLE
  IC50: > 10 µM
HT1197
  IC50: > 10 µM
HT-29
  IC50: > 10 µM
Jurkat
  IC50: > 10 µM
[1]
  IC50: > 10 µM
MCF7
  IC50: > 10 µM
MDA-MB-468
  IC50: > 10 µM
MX1
  IC50: > 10 µM
NCI-H292
  IC50: > 10 µM
NCI-H460
  IC50: > 10 µM
Ramos
  IC50: > 10 µM
SJRH30
  IC50: > 10 µM
SJSA-1
  IC50: > 10 µM
SK-MEL-28
  IC50: > 10 µM
SK-N-AS
  IC50: > 10 µM
SK-N-DZ
  IC50: > 10 µM
SNB-19
  IC50: > 10 µM
SR
  IC50: > 10 µM
SW1463
  IC50: > 10 µM
SW684
  IC50: > 10 µM
SW948
  IC50: > 10 µM
SW 962
  IC50: > 10 µM
U2OS
  IC50: > 10 µM
UMUC3
  IC50: > 10 µM

Source: ChEMBL document CHEMBL5674880 (PLoS One, 2018)
